Experimental data gathered from unrelated publications.
Protocols differ between the studies behind these lines.
Target: Receptor-interacting serine/threonine-protein kinase 4 (RIPK4, Homo sapiens, UniProt P57078)
Sequence (P57078 1-832, as in one of the studies): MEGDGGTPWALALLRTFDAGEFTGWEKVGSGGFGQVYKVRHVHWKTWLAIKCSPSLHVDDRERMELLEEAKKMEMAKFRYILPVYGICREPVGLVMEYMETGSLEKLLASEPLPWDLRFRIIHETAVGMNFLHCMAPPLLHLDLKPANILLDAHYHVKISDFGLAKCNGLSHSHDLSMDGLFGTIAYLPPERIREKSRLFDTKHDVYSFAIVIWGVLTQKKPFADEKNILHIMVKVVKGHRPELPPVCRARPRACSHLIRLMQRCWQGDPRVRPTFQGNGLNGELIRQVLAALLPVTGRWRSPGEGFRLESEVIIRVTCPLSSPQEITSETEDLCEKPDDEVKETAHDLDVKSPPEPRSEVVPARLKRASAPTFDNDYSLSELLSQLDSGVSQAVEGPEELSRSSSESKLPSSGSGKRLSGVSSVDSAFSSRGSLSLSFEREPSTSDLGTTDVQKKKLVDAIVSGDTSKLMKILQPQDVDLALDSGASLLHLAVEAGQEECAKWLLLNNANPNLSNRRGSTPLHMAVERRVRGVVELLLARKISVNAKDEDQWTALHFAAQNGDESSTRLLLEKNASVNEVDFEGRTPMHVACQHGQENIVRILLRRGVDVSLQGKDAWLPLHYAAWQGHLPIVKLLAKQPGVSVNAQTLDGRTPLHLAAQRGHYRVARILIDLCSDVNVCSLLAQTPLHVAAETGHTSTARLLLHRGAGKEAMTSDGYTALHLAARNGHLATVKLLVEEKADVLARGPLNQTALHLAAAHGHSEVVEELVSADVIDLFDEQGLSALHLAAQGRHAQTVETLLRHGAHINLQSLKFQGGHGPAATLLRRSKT

Compound	assay	conditions	remaining binding [%]
COc1ncc2cc3ccccc3nc2c1C#N	cell-free assay, competition with immobilised ligand	5 µM	100
N#CC1(c2ccccn2)CCN(Cc2cc(C(=O)N3CCCC3)c(=O)n3ccccc23)CC1	cell-free assay, competition with immobilised ligand	1 µM	100
CC1CCCN1c1nccc(-c2cnn3ncccc23)n1 (stereo not drawn)	binding	1 µM	98
Nc1ncc2c(n1)-c1c([nH]c3ccc(C#CC4CC4)cc13)CCCC2	binding, competition with immobilised ligand	1 µM	100
FC(F)(F)Oc1cccc(-c2cnc3ccc(-c4ccncc4)nn23)c1	binding, competition with immobilised ligand	5 µM	69
C[C@@H](c1ccc(-n2cnc3c(N)ncnc32)cc1)N1CCc2nn(C)c(Cc3ccccc3)c2C1=O	binding, competition with immobilised ligand	0.1 µM	40
CN(C)c1nccc(-c2cnn3ncccc23)n1	binding	1 µM	97
CS(=O)(=O)N1CCCC(NC(=O)[C@H](CCC2CCCCC2)NC(=O)c2ccc(CNc3ncnc4c3nnn4-c3ccccc3)cc2)C1 (stereo partly drawn)	cell-free assay, competition with immobilised ligand	0.1 µM	100
F[C@@H]1CCN(c2nccc(-c3cnn4ncccc34)n2)C1	binding	1 µM	100
O=C(NCC1CCOCC1)c1n[nH]cc1NC(=O)c1c(F)cccc1F	binding, competition with immobilised ligand	1 µM	70
CN(c1ccnc(CNc2nc(Nc3ccc4c(c3)CC(=O)N4)ncc2C(F)(F)F)n1)S(C)(=O)=O	cell-free assay, competition with immobilised ligand	1 µM	6
N[C@H]1CCN(c2nccc(-c3cnn4ncccc34)n2)C1	binding	1 µM	100
O=C(c1ccc(Nc2ncc(Cl)c(-c3cc4ccccc4s3)n2)cc1)N1CCC(N2CCCC2)CC1	binding, competition with immobilised ligand	1 µM	41
COc1cc(-c2cn(C3CCc4ccccc4N(CC(F)(F)F)C3=O)nn2)ccc1-n1ccc(C)n1 (stereo not drawn)	cell-free assay, competition with immobilised ligand	1 µM	52
Cc1cnc(Nc2ccc(C(=O)N3CCC(N4CCCC4)CC3)cc2)nc1-c1cc2ccccc2s1	binding, competition with immobilised ligand	1 µM	28
C[C@@H]1CCN(c2nccc(-c3cnn4ncccc34)n2)C1	binding	1 µM	18
COc1cnc(Nc2cccc(S(N)(=O)=O)c2)nc1N1CCN(c2ccccc2)C(=O)C1	binding, competition with immobilised ligand	1 µM	86
O=C(NCCCC1CCCCC1)c1ccc(CNC(=O)c2cnn(-c3ccccc3)c2C(F)(F)F)cc1	cell-free assay, competition with immobilised ligand	0.1 µM	58
O=C(NCCCN1CCOCC1)c1ccc(Nc2ncc(Cl)c(-c3ccc(Cl)s3)n2)cc1	binding, competition with immobilised ligand	1 µM	46
O=S(=O)(NC1CCC(c2cc(F)ccc2F)(S(=O)(=O)c2ccc(Cl)cc2)CC1)C(F)(F)F (stereo not drawn)	cell-free assay, competition with immobilised ligand	1 µM	91
CN(CCCC(F)(F)F)c1nccc(-c2cnn3ncccc23)n1	binding	1 µM	100
